ChEMBL document CHEMBL1123086, “8-Substituted guanosine and 2'-deoxyguanosine derivatives as potential inducers of the differentiation of Friend erythroleukemia cells” (1985)

What was measured:
[1] = test system: Friend leukemia cell line; experiment: Inhibitory activity against cellular replication in Friend erythroleukemia cells as growth inhibition.; type: functional; settings: Mus musculus, read-out: ID50 (the source's name)
Summary of the method: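 Exponentially growing parental Friend erythroleukemia cells at (7–8) × 10⁴ cells/mL in DMEM with 15% FBS under 10% CO₂. Incubated with graded 2.5-fold concentration steps. Cell number was counted on day 3 with a particle counter, and percent growth inhibition was calculated from log cell number.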

[2] = test system: Friend leukemia cell line; experiment: Inhibitory activity against cellular differentiation in Friend erythroleukemia cells as optimal concentration required for maximum activity.; type: functional, Mus musculus
Summary of the method: (§1)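 Parental Friend murine erythroleukemia cells in exponential growth, seeded at (7–8) × 10⁴ cells/mL in Dulbecco's modified Eagle's MEM with 15% fetal bovine serum and 2 mM L-glutamine under 10% CO₂. Exposed to graded 2.5-fold concentration increases. On day 6, hemoglobin-containing cells staining blue with acidic 3,3',5,5'-tetramethylbenzidine peroxide were counted cytologically and reported as percent benzidine-positive cells.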

[3] = test system: Friend leukemia cell line; experiment: Inhibitory activity against cellular differentiation in Friend erythroleukemia cells as percentage of benzidine - positive cells.; type: functional, Mus musculus; summary of the method: as §1
[4] = test system: Friend erythroleukemia cells, HGPRT- (Mus musculus); experiment: Inhibitory activity against cellular replication in hypoxanthine-guanine phosphoribosyltransferase (HGPRT-) Friend murine erythroleukemia cells.; settings: read-out: ID50 (the source's name)

| SMILES | IC50 [1] [mM] | Optimal concentration [2] [mM] | Benzidine positive cells [3] [%] | IC50 [4] [mM] |
| --- | --- | --- | --- | --- |
| Nc1nc2c([nH]c(=O)n2[C@H]2C[C@H](O)[C@@H](CO)O2)c(=O)[nH]1 | 0.39 | 0.2 | 62 | 0.39 |
| Nc1nc(O)c2nc(N)n([C@@H]3O[C@H](CO)[C@@H](O)[C@H]3O)c2n1 | 1.7 | 0.4 | 34 | 1.7 |
| Nc1nc(O)c2nc(S)n([C@@H]3O[C@H](CO)[C@@H](O)[C@H]3O)c2n1 | 3.5 | 2 | 4 | 3.5 |
| Nc1nc(O)c2nc(Br)n([C@H]3C[C@H](O)[C@@H](CO)O3)c2n1 | > 5 | 7 | 20 | > 5 |
| Nc1nc(O)c2nc(OCc3ccccc3)n([C@H]3C[C@H](O)[C@@H](CO)O3)c2n1 | > 5 | 7 | 7 | > 5 |
| COc1nc2c(O)nc(N)nc2n1[C@H]1C[C@H](O)[C@@H](CO)O1 | > 5 | 5 | 22 | > 5 |
| CNc1nc2c(=O)[nH]c(N)nc2n1[C@@H]1O[C@H](CO)[C@@H](O)[C@H]1O | 2.9 | 1 | 42 | 4.9 |
| CN(C)c1nc2c(=O)[nH]c(N)nc2n1[C@@H]1O[C@H](CO)[C@@H](O)[C@H]1O | > 5 | 5 | 68 | > 5 |
| Nc1nc2c(nc(Br)n2[C@@H]2O[C@H](CO)[C@@H](O)[C@H]2O)c(=O)[nH]1 | 5.1 | 5 | 6 | 5.1 |
| Nc1nc(O)c2nc(OCc3ccccc3)n(C3O[C@H](CO)[C@@H](O)[C@H]3O)c2n1 (stereo partly specified) | > 8 | 8 | 4 | > 8 |
| [N-]=[N+]=Nc1nc2c(O)nc(N)nc2n1C1O[C@H](CO)[C@@H](O)[C@H]1O (stereo partly specified) | 3.6 | 2 | 12 | 3.6 |
| COc1nc2c(O)nc(N)nc2n1C1O[C@H](CO)[C@@H](O)[C@H]1O (stereo partly specified) | > 8 | 8 | 7 | > 8 |
| CSc1nc2c(O)nc(N)nc2n1C1O[C@H](CO)[C@@H](O)[C@H]1O (stereo partly specified) | > 8 | 5 | 11 | > 8 |
| Nc1nc(O)c2nc(NO)n(C3O[C@H](CO)[C@@H](O)[C@H]3O)c2n1 (stereo partly specified) | > 5 | 6 | 7 | – |
| CS(=O)(=O)c1nc2c(O)nc(N)nc2n1C1O[C@H](CO)[C@@H](O)[C@H]1O (stereo partly specified) | 5.4 | 5 | 30 | 10 |
| Nc1nc2c(nc(O)n2[C@@H]2O[C@H](CO)[C@@H](O)[C@H]2O)c(=O)[nH]1 [8-HYDROXYGUANOSINE] | 8 | 5 | 33 | 8 |
| Nc1nc(O)c2ncn([C@H]3C[C@H](O)[C@@H](CO)O3)c2n1 [DEOXYGUANOSINE] | 0.29 | – | 0 | 0.49 |
| C[S+](C)[O-] [DIMETHYL SULFOXIDE] | – | 200 | 70 | – |
| Nc1nc2c(ncn2[C@@H]2O[C@H](CO)[C@@H](O)[C@H]2O)c(=O)[nH]1 [GUANOSINE] | 1.2 | – | 0 | 7.8 |
